Measurements: ChEMBL document CHEMBL1122750, “8-Hydroxy-2-(alkylamino)tetralins and related compounds as central 5-hydroxytryptamine receptor agonists” (1984)
Calls of active or inactive are those of the source. No cut-off for these calls is given here.

How the values were obtained:
[1] = target: T1, Serotonin (5-HT) receptor (Rattus norvegicus) (UniProt P35563+P35365+P32305+P31388+Q9JJ16+P28564+P30994+Q62758+P08909+P14842+P30940+P35364+P19327+P28565); assay: Subcutaneous dose giving half-maximal decrease of 5-HTP formation in the rat brain hemispheres (cortex); assay type: functional, tissue-based
Summary of the method: (§1)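 Male Sprague-Dawley rats (200–350 g) were reserpinized. Reserpine was dissolved in glacial acetic acid and made up with 5.5% glucose. Test drug was given sc in saline, at neutral pH, 5 or 10 mL/kg. Brain-part 5-HTP formation was measured spectrofluorometrically. ED50 (half-maximal decrease) came from 4–6 dose levels, n = 3-5.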

[2] = target: T1, Serotonin (5-HT) receptor (Rattus norvegicus); assay: Subcutaneous dose giving half-maximal decrease of 5-HTP formation in the rat brain (striatum); assay type: functional, tissue-based; summary of the method: as §1
[3] = target: T2, Dopamine receptor (Rattus norvegicus) (UniProt P25115+P19020+P30729+P18901+P61169); assay: Subcutaneous dose giving half-maximal decrease of Dopa formation in the rat brain (limbic); assay type: functional, tissue-based
[4] = target: T2, Dopamine receptor (Rattus norvegicus); assay: Subcutaneous dose giving half-maximal decrease of Dopa formation in the rat brain (striatum); assay type: functional, tissue-based
[5] = target: T1, Serotonin (5-HT) receptor (Rattus norvegicus); assay: Subcutaneous dose giving half-maximal decrease of 5-HTP formation in the rat brain (limbic); assay type: functional, tissue-based; summary of the method: as §1
Rattus norvegicus [6] = assay: Compound was tested for subcutaneous dose giving half-maximal decrease of Dopa formation in the rat brain (striatum); assay type: functional; details: sc
Rattus norvegicus [7] = assay: Compound was tested for subcutaneous dose giving half-maximal decrease of Dopa formation in the rat brain (limbic); assay type: functional; details: sc
Rattus norvegicus [8] = assay: Compound was tested for subcutaneous dose giving half-maximal decrease of 5-HTP formation in the rat brain hemispheres (cortex); Inactive; assay type: functional, organism-based; summary of the method: as §1
Rattus norvegicus [9] = assay: Compound was tested for subcutaneous dose giving half-maximal decrease of 5-HTP formation in the rat brain (striatum); Inactive; assay type: functional, organism-based; summary of the method: as §1
Rattus norvegicus [10] = assay: Compound was tested for subcutaneous dose giving half-maximal decrease of 5-HTP formation in the rat brain (limbic); Inactive; assay type: functional, organism-based; summary of the method: as §1

CCCN(CCC)[C@@H]1CCc2cccc(O)c2C1
ED50 [1]: 0.05 µmol/kg | ED50 [2]: 0.047 µmol/kg | ED50 [3]: inactive | ED50 [4]: inactive | ED50 [5]: 0.036 µmol/kg

CCCCN(CCCC)C1CCc2cccc(O)c2C1 (stereo not given)
ED50 [1]: 5.7 µmol/kg | ED50 [2]: 6.6 µmol/kg | ED50 [3]: inactive | ED50 [4]: inactive | ED50 [5]: 5 µmol/kg

CCCN(CCC)C1CCc2cccc(OC)c2C1 (stereo not given)
ED50 [1]: 0.23 µmol/kg | ED50 [2]: 0.29 µmol/kg | ED50 [3]: inactive | ED50 [4]: inactive | ED50 [5]: 0.34 µmol/kg

CCCN(CC)C1CCc2cccc(O)c2C1 (stereo not given)
ED50 [1]: 0.066 µmol/kg | ED50 [2]: 0.059 µmol/kg | ED50 [3]: inactive | ED50 [4]: inactive | ED50 [5]: 0.057 µmol/kg

CNC1CCc2cccc(O)c2C1 (stereo not given)
ED50 [1]: 1.8 µmol/kg | ED50 [2]: 1.6 µmol/kg | ED50 [3]: inactive | ED50 [4]: inactive | ED50 [5]: 1.5 µmol/kg

CCCN(CCC)C1CCc2cccc(O)c2C1 (racemic)
ED50 [1]: 0.063 µmol/kg | ED50 [2]: 0.052 µmol/kg | ED50 [3]: inactive | ED50 [4]: inactive | ED50 [5]: 0.052 µmol/kg

CCCCNC1CCc2cccc(O)c2C1 (stereo not given)
ED50 [1]: 6.3 µmol/kg | ED50 [2]: 4.5 µmol/kg | ED50 [3]: inactive | ED50 [4]: inactive | ED50 [5]: 4.3 µmol/kg

CCCNC1CCc2cccc(O)c2C1 (stereo not given)
ED50 [1]: 0.18 µmol/kg | ED50 [2]: 0.15 µmol/kg | ED50 [3]: inactive | ED50 [4]: inactive | ED50 [5]: 0.14 µmol/kg

CCN(CC)C(=O)[C@@H]1C=C2c3cccc4[nH]cc(c34)C[C@H]2N(C)C1 [LYSERGIDE]
ED50 [1]: 0.036 µmol/kg | ED50 (Rattus norvegicus [6]): 0.395 µmol/kg | ED50 [2]: 0.035 µmol/kg | ED50 (Rattus norvegicus [7]): 0.39 µmol/kg | ED50 [5]: 0.036 µmol/kg

CCCN(CCC)C1CCc2c(OC)ccc(OC)c2C1 (stereo not given)
ED50 (Rattus norvegicus [8]): inactive | ED50 (Rattus norvegicus [9]): inactive | ED50 (Rattus norvegicus [6]): 1.24 µmol/kg | ED50 (Rattus norvegicus [7]): 0.905 µmol/kg | ED50 (Rattus norvegicus [10]): inactive

CCCN(CCC)C1CCc2c(O)ccc(O)c2C1 (stereo not given)
ED50 (Rattus norvegicus [8]): inactive | ED50 (Rattus norvegicus [9]): inactive | ED50 (Rattus norvegicus [6]): 5.4 µmol/kg | ED50 (Rattus norvegicus [7]): 5.2 µmol/kg | ED50 (Rattus norvegicus [10]): inactive

CN(C)C1CCc2cccc(O)c2C1 (stereo not given)
ED50 [1]: 0.36 µmol/kg | ED50 [2]: 0.43 µmol/kg | ED50 [3]: inactive | ED50 [4]: inactive | ED50 [5]: 0.38 µmol/kg

CC(C)NC1CCc2cccc(O)c2C1 (stereo not given)
ED50 [1]: 4.1 µmol/kg | ED50 [2]: 2.9 µmol/kg | ED50 [3]: inactive | ED50 [4]: inactive | ED50 [5]: 2.6 µmol/kg

CCCCN(CCC)C1CCc2cccc(O)c2C1 (stereo not given)
ED50 [1]: 0.34 µmol/kg | ED50 [2]: 0.26 µmol/kg | ED50 [3]: inactive | ED50 [4]: inactive | ED50 [5]: 0.27 µmol/kg

CCNC1CCc2cccc(O)c2C1 (stereo not given)
ED50 [1]: 0.22 µmol/kg | ED50 [2]: 0.2 µmol/kg | ED50 [3]: inactive | ED50 [4]: inactive | ED50 [5]: 0.27 µmol/kg

CCCN(CCC)[C@H]1CCc2cccc(O)c2C1
ED50 [1]: 0.077 µmol/kg | ED50 [2]: 0.065 µmol/kg | ED50 [3]: inactive | ED50 [4]: inactive | ED50 [5]: 0.061 µmol/kg

Oc1cccc2c1CC(N1CCCCC1)CC2 (stereo not given)
ED50 [1]: 1.4 µmol/kg | ED50 [2]: 1.1 µmol/kg | ED50 [3]: inactive | ED50 [4]: inactive | ED50 [5]: 1.6 µmol/kg

CCCCCCCCNC1CCc2cccc(O)c2C1 (stereo not given)
ED50 (Rattus norvegicus [8]): inactive | ED50 (Rattus norvegicus [9]): inactive | ED50 [3]: inactive | ED50 [4]: inactive | ED50 (Rattus norvegicus [10]): inactive

CCN(CC)C1CCc2cccc(O)c2C1 (stereo not given)
ED50 [1]: 0.07 µmol/kg | ED50 [2]: 0.068 µmol/kg | ED50 [3]: inactive | ED50 [4]: inactive | ED50 [5]: 0.054 µmol/kg

CCCN(Cc1ccccc1)C1CCc2cccc(O)c2C1 (stereo not given)
ED50 [1]: 2.3 µmol/kg | ED50 [2]: 2.9 µmol/kg | ED50 [3]: inactive | ED50 [4]: inactive | ED50 [5]: 2.7 µmol/kg
